Screening data from PubChem.
CSN inh – blocks human CSN-mediated cullin deneddylation; Q92905; Purified CSN, SCF-Nedd8-OG deneddylation, fluorescence polarization; inhibition, % at 12.5 µM; 0.38% of 360,000 active;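 active = pattern-corrected inhibition above about 35%, with an unprinted fluorescence ratio check between 0.5 and 1.5, limit read from the data, passing the limit was not always enough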;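 note: 0% = enzyme with substrate and 100% = substrate without enzyme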
Target sequence (Q92905 whole entry, looked up, one chain of several): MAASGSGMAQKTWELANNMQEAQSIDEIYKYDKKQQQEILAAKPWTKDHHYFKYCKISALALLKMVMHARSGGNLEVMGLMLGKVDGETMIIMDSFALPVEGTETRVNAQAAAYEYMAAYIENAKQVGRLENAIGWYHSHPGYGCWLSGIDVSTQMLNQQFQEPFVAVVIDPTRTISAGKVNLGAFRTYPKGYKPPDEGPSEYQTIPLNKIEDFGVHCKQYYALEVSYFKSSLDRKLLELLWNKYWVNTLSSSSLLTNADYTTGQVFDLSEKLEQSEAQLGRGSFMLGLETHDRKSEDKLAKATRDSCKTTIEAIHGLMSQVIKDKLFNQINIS
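Assay system: purified human Csn5 enzyme expressed in HEK293T cells; measure: % inhibition; also added: SCFSkp2-Nedd8OG substrate at 10 nM final; technique: fluorescence polarization; times: reaction 90 min, room temperature; medium: Tris buffer pH 7.5, NaCl, DTT, Tween-20, trehalose, ovalbumin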
XiGFP reactiv – X-chromosome reactivation activator. XiGFP mouse fibroblasts, % GFP-positive cells imaging, 3 d; cells co-treated with 5-aza-dC sensitizer; scaled so ellipticine positive control = 100%. activation, % at 7.58 µM. 0.055% of 360,000 active;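 active = mean normalized replicate activation at least 10% and every replicate at or above 10%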;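 note: 0% = median of on-plate neutral control wells and 100% = ellipticine 6 µM median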
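Schedule: 3 d treatment, 15 min room-temperature fixation; system: 68-5-11 XiGFP fibroblast line; buffer or medium: DMEM plus 5-aza-dC sensitizer; control set: ellipticine 6 µM positive control; compound: one concentration, pinned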
HNF4A DNA FP – change in binding of human HNF4 alpha to DNA; P41235; HNF4a-FITC DNA binding, fluorescence polarization, 1 h; activity change, % at 10 µM; 0.3% of 360,000 active; AID 1224865; in the data active = activity change above about 30%, passing the limit was not always enough
TPT1 inhibitor – blocks Candida albicans tRNA 2'-phosphotransferase | recombinant caTPT1, FP RNA substrate dephosphorylation | inhibition, % at 5 µM | 0.81% of 300,000 active;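 active = inhibition above the mean of all tested compounds plus 3 SD, set per screening campaign, cut at about 24% in these data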;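 note: plate controls were DMSO alone for no effect and ferristatin control at 100 nM for full effect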
aDG glyco up – alpha-DG glycosylation activation; Pro5-aDG cells, alpha-DG glycosylation AlphaScreen (IIH6); 0% Pro5, 100% B10-LARGE cell signal; activation, % at 10 µM; 0.22% of 360,000 active;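 active = activation of at least 8% versus controls, or a plate z-score of at least 8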;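 note: Pro5 are CHO cells carrying HIG-tagged alpha-DG that lacks glycosylation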
Rpn11 inh – blocks the human proteasome subunit Rpn11 | human 26S proteasome, Ub4-pepOG fluorescence polarization; 20S core pre-blocked with epoxomicin | AID 588493 | inhibition, % at 20 µM | 0.59% of 360,000 active | O00487;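 active = inhibition at 20 µM, scaled to each plate's controls, above about 33%, limit read from the data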
Target sequence (O00487 whole entry, looked up): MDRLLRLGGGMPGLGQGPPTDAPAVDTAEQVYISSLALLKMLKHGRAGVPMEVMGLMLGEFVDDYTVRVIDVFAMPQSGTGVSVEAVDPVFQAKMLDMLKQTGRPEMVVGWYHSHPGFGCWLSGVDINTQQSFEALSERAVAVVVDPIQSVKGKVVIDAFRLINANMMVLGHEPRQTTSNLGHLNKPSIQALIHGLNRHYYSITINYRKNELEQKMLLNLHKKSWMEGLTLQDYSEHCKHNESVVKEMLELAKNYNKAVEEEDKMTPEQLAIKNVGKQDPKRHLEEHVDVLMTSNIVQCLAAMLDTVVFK
Rpn11 confirm – confirmation of human proteasome Rpn11 inhibitors | shares compounds with Rpn11 inh | purified human 26S proteasome, Ub4-pepOG fluorescence polarization; proteasome pretreated with epoxomicin | inhibition, % at 20 µM | 29% of 1,900 active | AID 602318
MMP-2 counter – MMP-2 (human) inhibition counter-screen. shares compounds with Rpn11 inh. recombinant MMP-2, FRET peptide cleavage fluorescence. inhibition, % at 20 µM. 4% of 1,900 active;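 note: human MMP-2 activated beforehand with APMA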
Thrombin FP – thrombin (bovine) inhibition counter-screen | bovine thrombin cleavage of Ub4-pepOG, fluorescence polarization | 13% of 1,900 active | inhibition, % at 20 µM | AID 602333 | shares compounds with Rpn11 inh;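 active = mean inhibition at least 40% at 20 µM, or signal 3 deviations below plate average, so some actives read negative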;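 note: plate controls were thrombin with DMSO for no effect and buffer wells lacking thrombin for full effect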
Active calls of the source: *. Hits are enriched below; roughly 1.3% of the tested compounds scored in any of these assays. Cut-off read from the data, not from the text of the source, unless noted: active = inhibition above about 40%; inactive = the rest.

For N#C/C(=C\c1ccc(O)c([N+](=O)[O-])c1)c1nc2ccccc2s1 the results were CSN inh 10.5, XiGFP reactiv -0.1, HNF4A DNA FP 21.0, aDG glyco up 0.4, Rpn11 inh 44.9*, Rpn11 confirm 42.1*, MMP-2 counter 71.8* and Thrombin FP 15.2.
COC(=O)/C(=N/Nc1ccccc1Cl)Sc1nnc(C(O)c2ccccc2)n1-c1ccccc1 (stereo unspecified) was read as CSN inh 5.7, XiGFP reactiv 0.0, HNF4A DNA FP -1.3, TPT1 inhibitor -1.1, aDG glyco up -0.1 and Rpn11 inh 3.7.
Screening COc1ccc2oc(C(=O)Nc3nc(-c4ccccn4)cs3)c(C)c2c1 returned CSN inh 7.4, XiGFP reactiv 0.4, HNF4A DNA FP 6.2, TPT1 inhibitor 13.8, aDG glyco up 0.6, Rpn11 inh 41.9*, Rpn11 confirm 51.5*, MMP-2 counter 12.9 and Thrombin FP 8.6.
`CN1CCC[C@H]1CCNc1ccc2c(=O)c3ccccc3n(C)c2c1` gave CSN inh 5.3, XiGFP reactiv -0.1, HNF4A DNA FP 6.2, aDG glyco up -0.2, Rpn11 inh 48.0*, Rpn11 confirm -8.8, MMP-2 counter 5.5 and Thrombin FP -25.0.
Cc1cccc(-c2ccc([C@H]3[C@H]4CN(C(=O)c5cnccn5)CC(=O)N4[C@H]3CO)cc2)c1 was read as XiGFP reactiv 0.1.
Screening C[C@@H]1CN([C@@H](C)CO)C(=O)c2cc(N(C)C)ccc2O[C@@H](C)CCCCO[C@@H]1CN(C)C(=O)Nc1ccc(F)cc1 returned XiGFP reactiv -0.3.
CCCCC(=O)N/N=C/c1ccc(-c2ccc([N+](=O)[O-])cc2)o1 was read as CSN inh 1.2, XiGFP reactiv 0.1, HNF4A DNA FP 2.5, TPT1 inhibitor 13.0, aDG glyco up -0.1 and Rpn11 inh 12.6.
Screening COC(=O)C[C@H]1CC[C@@H]2[C@H](COc3ccc(NC(=O)c4cccc(OC)c4)cc3C(=O)N2C)O1 returned XiGFP reactiv -0.1.
For CCOc1ccc(C(=O)CCC(=O)N2CCC(C(=O)OC)CC2)cc1 the results were CSN inh 11.9, XiGFP reactiv 0.0, HNF4A DNA FP 19.0, TPT1 inhibitor 10.8, aDG glyco up 0.1, Rpn11 inh 47.8*, Rpn11 confirm 36.7, MMP-2 counter 4.9 and Thrombin FP 21.5.
`Cc1ccc(/C=c2/sc3nnc(-c4ccccc4Cl)n3c2=O)o1` gave CSN inh 16.0, HNF4A DNA FP 6.4, TPT1 inhibitor 8.9, aDG glyco up -0.4 and Rpn11 inh 15.9.
For CCOC(=O)CSc1nnc(-c2cc(OC)c(OC)c(OC)c2)o1 the results were CSN inh 7.3, XiGFP reactiv 0.2, HNF4A DNA FP -1.9, TPT1 inhibitor -8.7, aDG glyco up 0.1 and Rpn11 inh 2.1.
`Cc1ccn2c(NC3CCCC3)c(-c3ccncc3)nc2c1` gave CSN inh -0.3, XiGFP reactiv 0.1, HNF4A DNA FP -1.5, TPT1 inhibitor -1.7, aDG glyco up 0.4 and Rpn11 inh -1.2.
For CCOC(=O)c1c(NC(C)=O)sc2c1CCN(Cc1ccccc1)C2 the results were CSN inh 5.6, XiGFP reactiv -0.2, HNF4A DNA FP 3.5, TPT1 inhibitor 1.4, aDG glyco up -0.1 and Rpn11 inh -4.4.
`Cc1cc(NC(=O)c2cccc(S(=O)(=O)N(C)C)c2)n(-c2ccccn2)n1` gave CSN inh 0.7, HNF4A DNA FP 1.7, TPT1 inhibitor 0.0, aDG glyco up 3.6, Rpn11 inh 92.1*, Rpn11 confirm -1.7, MMP-2 counter -15.8 and Thrombin FP -18.0.
`CCCCNC(=O)COC(=O)c1c2c(nc3ccccc13)/C(=C/c1cccs1)CC2` gave CSN inh 6.9, XiGFP reactiv 0.2, HNF4A DNA FP 21.7, TPT1 inhibitor 21.1, aDG glyco up 1.4, Rpn11 inh 41.4*, Rpn11 confirm 5.3, MMP-2 counter -57.7 and Thrombin FP -0.7.
`COc1ccc(Nc2nc(-c3c[nH]c4ccccc34)cs2)cc1` gave CSN inh 5.6, XiGFP reactiv 0.1, HNF4A DNA FP 22.6, TPT1 inhibitor 23.6, aDG glyco up 1.7, Rpn11 inh 48.2*, Rpn11 confirm 6.4, MMP-2 counter 15.8 and Thrombin FP 5.3.
Screening CC(C)N1CCc2c(sc(NC(=O)c3nc4ccccc4s3)c2C(N)=O)C1 returned CSN inh 17.2, XiGFP reactiv 0.0, HNF4A DNA FP 18.3, TPT1 inhibitor 19.1, aDG glyco up 0.7, Rpn11 inh 61.2*, Rpn11 confirm 22.2, MMP-2 counter 4.8 and Thrombin FP 10.4.
Screening CCc1ccc(O)c(N=Cc2cccc(C)c2O)c1 returned CSN inh 9.8, HNF4A DNA FP 19.2, TPT1 inhibitor 2.5, aDG glyco up 0.4, Rpn11 inh 43.7*, Rpn11 confirm 43.5*, MMP-2 counter -21.5 and Thrombin FP 17.8.
COc1cc(/C=C2\C=CC(=O)O2)cc(OC)c1 was read as CSN inh 14.4, XiGFP reactiv 0.0, HNF4A DNA FP 22.2, TPT1 inhibitor 23.7, aDG glyco up 0.1, Rpn11 inh 38.0*, Rpn11 confirm 22.1, MMP-2 counter -4.2 and Thrombin FP 9.1.
Screening C[C@@H]1CN([C@@H](C)CO)C(=O)Cc2cc(NS(=O)(=O)c3ccc(F)cc3)ccc2O[C@@H]1CN(C)CC1CC1 returned XiGFP reactiv 0.4.
For CO[C@H]1CN(C)C(=O)c2ccc(NC(=O)C3CC3)cc2OC[C@@H](C)N(C(=O)c2cccnc2)C[C@@H]1C the results were XiGFP reactiv 0.0.
For CC(OC(=O)/C(C#N)=C/c1ccc(N(C)C)cc1)C(=O)NCc1ccco1 (stereo unspecified) the results were CSN inh 14.7, XiGFP reactiv 0.0, HNF4A DNA FP 7.2, TPT1 inhibitor -29.2, aDG glyco up 0.1 and Rpn11 inh 14.6.
O=C(C[C@H]1C[C@H](C(=O)N2CCOCC2)[C@@]2(CCC3CCCC3)c3[nH]c4cc(-c5ccco5)ccc4c3CCN2C1=O)NCCC1=CCCCC1 was read as CSN inh 7.5, HNF4A DNA FP 9.4, aDG glyco up 0.2, Rpn11 inh 38.0*, Rpn11 confirm 2.1, MMP-2 counter -24.4 and Thrombin FP -6.4.
CCCCCCSc1ccc(-c2nc3ccc(C)cn3c2NC2CCCCC2)cc1 was read as CSN inh 6.8, XiGFP reactiv 0.0, HNF4A DNA FP 6.0, TPT1 inhibitor -3.1, aDG glyco up 0.3 and Rpn11 inh 7.6.
